# Experiments:
# Type in all cases: functional
# [1] = system: SF-295; assay: Cytotoxicity against human SF295 cells assessed as cell growth at 10 uM after 48 hrs by sulforhodamine B assay; details: SF-295, 48 h, read-out: Activity
# [2] = system: CCRF-CEM; assay: Cytotoxicity against human CCRF-CEM cells assessed as cell growth at 10 uM; details: read-out: Activity
# In short: (§1)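 Single-dose NCI-60 screen at 10 µM. Cells were grown in RPMI 1640 with 5% FBS and 2 mM L-glutamine, then treated for 48 h at 37 °C. Protein was measured by SRB staining with absorbance at 515 nm. Percentage growth was recorded, and inhibition percentage was calculated as 100 minus growth percentage.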
# [3] = system: SK-MEL-5; assay: Cytotoxicity against human SK-MEL-5 cells assessed as cell growth at 1 uM after 48 hrs by sulforhodamine B assay; details: SK-MEL-5, 48 h, read-out: Activity
# [4] = system: NCI-H460; assay: Cytotoxicity against human NCI-H460 cells assessed as cell growth at 1 uM after 48 hrs by sulforhodamine B assay; details: NCI-H460, 48 h, read-out: Activity
# [5] = system: PC-3; assay: Cytotoxicity against human PC3 cells assessed as cell growth at 10 uM after 48 hrs by sulforhodamine B assay; details: PC-3, 48 h, read-out: Activity
# [6] = Cytotoxicity against human […] cells assessed as cell growth at 10 uM; details: read-out: Activity
# In short: (§2)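 NCI-60 screen: cells grown in RPMI 1640 with 5% FBS and 2 mM L-glutamine, plated at 5000–40,000 cells/well according to doubling time, and preincubated 24 h at 37 °C, 5% CO2. The single 10 µM dose (DMSO stock) was added, then incubated 48 h. Cells were TCA-fixed and stained with 0.4% SRB, read at 515 nm, and growth % calculated against time-zero and control plates.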
# [7] = system: HOP-92; assay: Cytotoxicity against human HOP92 cells assessed as cell growth at 10 uM; details: read-out: Activity; in short: as §1
# [8] = system: CAKI-1; assay: Cytotoxicity against human Caki1 cells assessed as cell growth at 1 uM after 48 hrs by sulforhodamine B assay; details: CAKI-1, 48 h, read-out: Activity
# [9] = system: SK-MEL-28; assay: Growth inhibition of human SK-MEL-28 cells after 48 hrs by sulforhodamine B assay; details: SK-MEL-28, 48 h
# In short: (§3)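 NCI 60-cell screen, five-dose mode. Cells grown in RPMI 1640 with 5% FBS and 2 mM L-glutamine and plated at 5000-40,000 cells/well according to doubling time. After 24 h preincubation, a Tz plate was TCA-fixed. Five concentrations (10-fold or 1/2 log dilutions) were applied for 48 h at 37 °C. SRB staining read at 515 nm. IC50 taken from [(Ti-Tz)/(C-Tz)]×100 = 50.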
# [10] = system: SK-MEL-28; assay: Cytotoxicity against human SK-MEL-28 cells assessed as cell growth at 10 uM after 48 hrs by sulforhodamine B assay; details: SK-MEL-28, 48 h, read-out: Activity
# [11] = Cytotoxicity against human […] cells assessed as cell growth at 10 uM after 48 hrs by sulforhodamine B assay; details: read-out: Activity
# [12] = system: HCC 2998; assay: Cytotoxicity against human HCC2998 cells assessed as cell growth at 100 nM after 48 hrs by sulforhodamine B assay; details: HCC 2998, 48 h, read-out: Activity
# [13] = system: SK-MEL-28; assay: Cytotoxicity against human SK-MEL-28 cells assessed as cell growth at 0.001 uM after 48 hrs by sulforhodamine B assay; details: SK-MEL-28, 48 h, read-out: Activity
# [14] = system: SR; assay: Cytotoxicity against human SR cells assessed as cell growth at 0.01 uM after 48 hrs by sulforhodamine B assay; details: read-out: Activity
# [15] = system: HCC 2998; assay: Cytotoxicity against human HCC2998 cells assessed as cell growth at 10 uM after 48 hrs by sulforhodamine B assay; details: HCC 2998, 48 h, read-out: Activity
# [16] = system: SR; assay: Cytotoxicity against human SR cells assessed as cell growth at 0.001 uM after 48 hrs by sulforhodamine B assay; details: read-out: Activity
# [17] = system: RXF 393; assay: Cytotoxicity against human RXF393 cells assessed as cell growth at 10 uM after 48 hrs by sulforhodamine B assay; details: RXF 393, 48 h, read-out: Activity
# [18] = system: ACHN; assay: Cytotoxicity against human ACHN cells assessed as cell growth at 0.01 uM after 48 hrs by sulforhodamine B assay; details: read-out: Activity
# [19] = system: SF-295; assay: Cytotoxicity against human SF295 cells assessed as cell growth at 100 nM after 48 hrs by sulforhodamine B assay; details: SF-295, 48 h, read-out: Activity
# [20] = system: RXF 393; assay: Growth inhibition of human RXF393 cells after 48 hrs by sulforhodamine B assay; details: RXF 393, 48 h; in short: as §3
# [21] = system: MCF7; assay: Cytotoxicity against human MCF7 cells assessed as cell growth at 0.001 uM after 48 hrs by sulforhodamine B assay; details: MCF7, 48 h, read-out: Activity
# [22] = system: RXF 393; assay: Cytotoxicity against human RXF393 cells assessed as cell growth at 1 uM after 48 hrs by sulforhodamine B assay; details: RXF 393, 48 h, read-out: Activity
# [23] = system: SK-MEL-28; assay: Cytotoxicity against human SK-MEL-28 cells assessed as cell growth at 100 nM after 48 hrs by sulforhodamine B assay; details: SK-MEL-28, 48 h, read-out: Activity
# [24] = system: NCI-H226; assay: Growth inhibition of human NCI-H226 cells after 48 hrs by sulforhodamine B assay; details: NCI-H226, 48 h; in short: as §3
# [25] = system: MCF7; assay: Cytotoxicity against human MCF7 cells assessed as cell growth at 100 nM after 48 hrs by sulforhodamine B assay; details: MCF7, 48 h, read-out: Activity
# [26] = system: HCT-116; assay: Cytotoxicity against human HCT116 cells assessed as cell growth at 100 nM after 48 hrs by sulforhodamine B assay; details: HCT-116, 48 h, read-out: Activity
# [27] = system: DU-145; assay: Cytotoxicity against human DU145 cells assessed as cell growth at 0.01 uM after 48 hrs by sulforhodamine B assay; details: DU-145, 48 h, read-out: Activity
# [28] = system: SR; assay: Growth inhibition of human SR cells after 48 hrs by sulforhodamine B assay; in short: as §3
# [29] = system: RXF 393; assay: Cytotoxicity against human RXF393 cells assessed as cell growth at 0.001 uM after 48 hrs by sulforhodamine B assay; details: RXF 393, 48 h, read-out: Activity
# [30] = system: NCI-H226; assay: Cytotoxicity against human NCI-H226 cells assessed as cell growth at 1 uM after 48 hrs by sulforhodamine B assay; details: NCI-H226, 48 h, read-out: Activity
# [31] = system: MDA-MB-435; assay: Cytotoxicity against human MDA-MB-435 cells assessed as cell growth at 0.01 uM after 48 hrs by sulforhodamine B assay; details: MDA-MB-435, 48 h, read-out: Activity
# [32] = system: KM12; assay: Cytotoxicity against human KM12 cells assessed as cell growth at 10 uM; details: read-out: Activity; in short: as §2
# [33] = system: NCI-H226; assay: Cytotoxicity against human NCI-H226 cells assessed as cell growth at 0.01 uM after 48 hrs by sulforhodamine B assay; details: NCI-H226, 48 h, read-out: Activity
# [34] = system: SR; assay: Cytotoxicity against human SR cells assessed as cell growth at 1 uM after 48 hrs by sulforhodamine B assay; details: read-out: Activity
# [35] = system: HCC 2998; assay: Cytotoxicity against human HCC2998 cells assessed as cell growth at 1 uM after 48 hrs by sulforhodamine B assay; details: HCC 2998, 48 h, read-out: Activity
# [36] = system: SR; assay: Cytotoxicity against human SR cells assessed as cell growth at 100 nM after 48 hrs by sulforhodamine B assay; details: read-out: Activity
# [37] = read-out: LC50 (the source's name)
smiles,measurement,setting,value
COc1cc(C)cc(-c2c(-c3ccnc(-c4ccc(N(C)C)cc4)c3)cnn2CC#N)c1,growth at 10 µM,[1],-30%
same,growth at 10 µM,[2],3.55%
same,growth at 1 µM,[3],-31%
same,growth at 1 µM,[4],-53%
same,growth at 10 µM,[5],4%
same,growth at 10 µM,[6],0.08%
same,growth at 10 µM,[7],29.1%
same,growth at 1 µM,[8],-21%
COc1cc(C)cc(-c2nn(CC#N)cc2-c2ccnc(-c3ccc(N(C)C)cc3)c2)c1,growth at 10 µM,[1],-32%
same,GI50,[9],0.776 µM
same,TGI,[9],> 100 µM
same,CC50,[9]; [37],> 100 µM
same,growth at 10 µM,[10],13%
same,growth at 10 µM,[11],-28%
same,growth at 0.1 µM,[12],20%
same,growth at 0.001 µM,[13],100%
same,growth at 0.01 µM,[14],97%
same,growth at 10 µM,[15],-76%
same,growth at 0.001 µM,[16],96%
same,growth at 1 µM,[3],-40%
same,growth at 10 µM,[17],-24%
same,growth at 0.01 µM,[18],98%
same,growth at 0.1 µM,[19],3%
same,GI50,[20],0.258 µM
same,LC50 (concentration killing 50% of the starting cells),[20],> 100 µM
same,TGI,[20],0.633 µM
same,growth at 1 µM,[4],-27%
same,growth at 0.001 µM,[21],104%
same,growth at 1 µM,[22],-21%
same,growth at 0.1 µM,[23],44%
same,GI50,[24],0.968 µM
same,TGI,[24],127 µM
same,CC50,[24]; [37],> 100 µM
same,growth at 0.1 µM,[25],24%
same,growth at 0.1 µM,[26],11%
same,growth at 0.01 µM,[27],99%
same,GI50,[28],0.461 µM
same,LC50 (concentration killing 50% of cells),[28],> 100 µM
same,TGI,[28],> 10 µM
same,growth at 0.001 µM,[29],105%
same,growth at 1 µM,[30],3%
same,growth at 0.01 µM,[31],94%
same,growth at 10 µM,[32],7.15%
same,growth at 0.01 µM,[33],105%
same,growth at 1 µM,[34],18%
same,growth at 1 µM,[35],-51%
same,growth at 0.1 µM,[36],26%
same,growth at 1 µM,[8],4%

# Reference: ChEMBL document CHEMBL1165950, “Design and synthesis of new potent anticancer pyrazoles with high FLT3 kinase inhibitory selectivity” (Bioorg Med Chem, 2010)
